Laboratory results taken from ChEMBL document CHEMBL5058577, “EUbOPEN Chemogenomics Library 2 (Multiplex)” (2022).

Test system: HEK-293T
Assay: Multiplex assay against HEK293T
Type: toxicity, cell-based
Conditions: human
Outline: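 Live cells carried four stains from seeding: Hoechst33342, BioTracker Green Microtubule Cytoskeleton Dye, MitoTracker Red and Annexin V Alexa Fluor 680. They were imaged on a CQ1 microscope at 37°C and 5% CO2 after compound addition. Using CellPathfinder machine-learning gating, cells were split into Hoechst high-intensity objects or normal cells, normal cells into healthy, pyknosed or fragmented nuclei, and pyknosed cells into mitotic or apoptotic; tubulin, mitochondrial-mass and membrane-permeability phenotypes are per cents of healthy-nucleus cells.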

[1] = 12 h, 1 µM, compound concentration 1 uM, replicate 1
[2] = 12 h, 1 µM, compound concentration 1 uM, replicate 2
[3] = 12 h, 10 µM, compound concentration 10 uM, replicate 1
[4] = 12 h, 10 µM, compound concentration 10 uM, replicate 2
[5] = 24 h, 1 µM, compound concentration 1 uM, replicate 1
[6] = 24 h, 1 µM, compound concentration 1 uM, replicate 2
[7] = 24 h, 10 µM, compound concentration 10 uM, replicate 1
[8] = 24 h, 10 µM, compound concentration 10 uM, replicate 2
[9] = 48 h, 1 µM, compound concentration 1 uM, replicate 1
[10] = 48 h, 1 µM, compound concentration 1 uM, replicate 2
[11] = 48 h, 10 µM, compound concentration 10 uM, replicate 1
[12] = 48 h, 10 µM, compound concentration 10 uM, replicate 2

C[C@H](NC(=O)CNC(=O)c1cccc(Cl)c1)c1ccccc1
Population Apoptotic (%) [1]: 33%
Population Fragmented Nuclei (%) [1]: 5%
Population Healthy Nuclei (%) [1]: 79%
Population Hoechst High Intensity Objects (%) [1]: 8%
Population Membrane Permeable-Phenotype (%) [1]: 0%
Population Mitochondria Different-Phenotype (%) [1]: 39%
Population Mitotic Cells (%) [1]: 66%
Population Normal (%) [1]: 91%
Population Pyknosed Nuclei (%) [1]: 15%
Population Tubulin-Different-Phenotype (%) [1]: 29%
Total Cell Count [1]: 449
Population Apoptotic (%) [2]: 48%
Population Fragmented Nuclei (%) [2]: 6%
Population Healthy Nuclei (%) [2]: 84%
Population Hoechst High Intensity Objects (%) [2]: 4%
Population Mitochondria Different-Phenotype (%) [2]: 52%
Population Mitotic Cells (%) [2]: 51%
Population Normal (%) [2]: 95%
Population Pyknosed Nuclei (%) [2]: 9%
Population Tubulin-Different-Phenotype (%) [2]: 17%
Total Cell Count [2]: 384
Population Apoptotic (%) [3]: 41%
Population Fragmented Nuclei (%) [3]: 6%
Population Healthy Nuclei (%) [3]: 76%
Population Hoechst High Intensity Objects (%) [3]: 7%
Population Membrane Permeable-Phenotype (%) [3]: 0%
Population Mitochondria Different-Phenotype (%) [3]: 54%
Population Mitotic Cells (%) [3]: 58%
Population Normal (%) [3]: 92%
Population Pyknosed Nuclei (%) [3]: 17%
Population Tubulin-Different-Phenotype (%) [3]: 39%
Total Cell Count [3]: 362
Population Apoptotic (%) [4]: 58%
Population Fragmented Nuclei (%) [4]: 7%
Population Healthy Nuclei (%) [4]: 77%
Population Hoechst High Intensity Objects (%) [4]: 13%
Population Mitochondria Different-Phenotype (%) [4]: 61%
Population Mitotic Cells (%) [4]: 41%
Population Normal (%) [4]: 86%
Population Pyknosed Nuclei (%) [4]: 15%
Population Tubulin-Different-Phenotype (%) [4]: 33%
Total Cell Count [4]: 272
Population Apoptotic (%) [5]: 23%
Population Fragmented Nuclei (%) [5]: 9%
Population Healthy Nuclei (%) [5]: 80%
Population Hoechst High Intensity Objects (%) [5]: 4%
Population Membrane Permeable-Phenotype (%) [5]: 1%
Population Mitochondria Different-Phenotype (%) [5]: 25%
Population Mitotic Cells (%) [5]: 76%
Population Normal (%) [5]: 95%
Population Pyknosed Nuclei (%) [5]: 10%
Population Tubulin-Different-Phenotype (%) [5]: 15%
Total Cell Count [5]: 646
Population Apoptotic (%) [6]: 45%
Population Fragmented Nuclei (%) [6]: 7%
Population Healthy Nuclei (%) [6]: 84%
Population Hoechst High Intensity Objects (%) [6]: 2%
Population Membrane Permeable-Phenotype (%) [6]: 0%
Population Mitochondria Different-Phenotype (%) [6]: 32%
Population Mitotic Cells (%) [6]: 54%
Population Normal (%) [6]: 97%
Population Pyknosed Nuclei (%) [6]: 7%
Population Tubulin-Different-Phenotype (%) [6]: 9%
Total Cell Count [6]: 476
Population Apoptotic (%) [7]: 43%
Population Fragmented Nuclei (%) [7]: 9%
Population Healthy Nuclei (%) [7]: 77%
Population Hoechst High Intensity Objects (%) [7]: 4%
Population Membrane Permeable-Phenotype (%) [7]: 0%
Population Mitochondria Different-Phenotype (%) [7]: 39%
Population Mitotic Cells (%) [7]: 56%
Population Normal (%) [7]: 95%
Population Pyknosed Nuclei (%) [7]: 12%
Population Tubulin-Different-Phenotype (%) [7]: 25%
Total Cell Count [7]: 505
Population Apoptotic (%) [8]: 58%
Population Fragmented Nuclei (%) [8]: 10%
Population Healthy Nuclei (%) [8]: 78%
Population Hoechst High Intensity Objects (%) [8]: 9%
Population Mitochondria Different-Phenotype (%) [8]: 49%
Population Mitotic Cells (%) [8]: 41%
Population Normal (%) [8]: 90%
Population Pyknosed Nuclei (%) [8]: 11%
Population Tubulin-Different-Phenotype (%) [8]: 19%
Total Cell Count [8]: 303
Population Apoptotic (%) [9]: 19%
Population Fragmented Nuclei (%) [9]: 13%
Population Healthy Nuclei (%) [9]: 80%
Population Hoechst High Intensity Objects (%) [9]: 3%
Population Membrane Permeable-Phenotype (%) [9]: 0%
Population Mitochondria Different-Phenotype (%) [9]: 15%
Population Mitotic Cells (%) [9]: 80%
Population Normal (%) [9]: 96%
Population Pyknosed Nuclei (%) [9]: 5%
Population Tubulin-Different-Phenotype (%) [9]: 12%
Total Cell Count [9]: 984
Population Apoptotic (%) [10]: 30%
Population Healthy Nuclei (%) [10]: 81%
Population Hoechst High Intensity Objects (%) [10]: 2%
Population Membrane Permeable-Phenotype (%) [10]: 2%
Population Mitochondria Different-Phenotype (%) [10]: 16%
Population Mitotic Cells (%) [10]: 70%
Population Normal (%) [10]: 97%
Population Tubulin-Different-Phenotype (%) [10]: 6%
Total Cell Count [10]: 606
Population Apoptotic (%) [11]: 44%
Population Fragmented Nuclei (%) [11]: 15%
Population Healthy Nuclei (%) [11]: 77%
Population Hoechst High Intensity Objects (%) [11]: 1%
Population Membrane Permeable-Phenotype (%) [11]: 0%
Population Mitochondria Different-Phenotype (%) [11]: 26%
Population Mitotic Cells (%) [11]: 55%
Population Normal (%) [11]: 98%
Population Pyknosed Nuclei (%) [11]: 7%
Population Tubulin-Different-Phenotype (%) [11]: 18%
Total Cell Count [11]: 735
Population Apoptotic (%) [12]: 35%
Population Fragmented Nuclei (%) [12]: 19%
Population Healthy Nuclei (%) [12]: 72%
Population Hoechst High Intensity Objects (%) [12]: 2%
Population Mitochondria Different-Phenotype (%) [12]: 28%
Population Mitotic Cells (%) [12]: 64%
Population Normal (%) [12]: 97%
Population Tubulin-Different-Phenotype (%) [12]: 16%
Total Cell Count [12]: 462

CN1CCN(c2ccc(Nc3c4ccccc4nc4ccccc34)cc2)CC1.Cl.Cl.O
Population Apoptotic (%) [1]: 42%
Population Fragmented Nuclei (%) [1]: 7%
Population Healthy Nuclei (%) [1]: 81%
Population Hoechst High Intensity Objects (%) [1]: 3%
Population Membrane Permeable-Phenotype (%) [1]: 0%
Population Mitochondria Different-Phenotype (%) [1]: 50%
Population Mitotic Cells (%) [1]: 57%
Population Normal (%) [1]: 96%
Population Pyknosed Nuclei (%) [1]: 11%
Population Tubulin-Different-Phenotype (%) [1]: 28%
Total Cell Count [1]: 411
Population Apoptotic (%) [2]: 55%
Population Fragmented Nuclei (%) [2]: 4%
Population Healthy Nuclei (%) [2]: 90%
Population Hoechst High Intensity Objects (%) [2]: 1%
Population Mitochondria Different-Phenotype (%) [2]: 59%
Population Mitotic Cells (%) [2]: 45%
Population Normal (%) [2]: 98%
Population Pyknosed Nuclei (%) [2]: 5%
Population Tubulin-Different-Phenotype (%) [2]: 20%
Total Cell Count [2]: 364
Population Apoptotic (%) [3]: 100%
Population Fragmented Nuclei (%) [3]: 24%
Population Healthy Nuclei (%) [3]: 74%
Population Hoechst High Intensity Objects (%) [3]: 1%
Population Membrane Permeable-Phenotype (%) [3]: 0%
Population Mitochondria Different-Phenotype (%) [3]: 99%
Population Mitotic Cells (%) [3]: 0%
Population Normal (%) [3]: 98%
Population Pyknosed Nuclei (%) [3]: 1%
Population Tubulin-Different-Phenotype (%) [3]: 97%
Total Cell Count [3]: 234
Population Fragmented Nuclei (%) [4]: 40%
Population Healthy Nuclei (%) [4]: 58%
Population Hoechst High Intensity Objects (%) [4]: 0%
Population Mitochondria Different-Phenotype (%) [4]: 100%
Population Normal (%) [4]: 99%
Population Tubulin-Different-Phenotype (%) [4]: 92%
Total Cell Count [4]: 194
Population Apoptotic (%) [5]: 42%
Population Fragmented Nuclei (%) [5]: 9%
Population Healthy Nuclei (%) [5]: 84%
Population Hoechst High Intensity Objects (%) [5]: 2%
Population Membrane Permeable-Phenotype (%) [5]: 0%
Population Mitochondria Different-Phenotype (%) [5]: 40%
Population Mitotic Cells (%) [5]: 57%
Population Normal (%) [5]: 97%
Population Pyknosed Nuclei (%) [5]: 5%
Population Tubulin-Different-Phenotype (%) [5]: 14%
Total Cell Count [5]: 455
Population Apoptotic (%) [6]: 46%
Population Healthy Nuclei (%) [6]: 86%
Population Hoechst High Intensity Objects (%) [6]: 0%
Population Mitochondria Different-Phenotype (%) [6]: 44%
Population Mitotic Cells (%) [6]: 53%
Population Normal (%) [6]: 99%
Population Pyknosed Nuclei (%) [6]: 4%
Population Tubulin-Different-Phenotype (%) [6]: 12%
Total Cell Count [6]: 362
Population Apoptotic (%) [7]: 100%
Population Fragmented Nuclei (%) [7]: 28%
Population Healthy Nuclei (%) [7]: 69%
Population Hoechst High Intensity Objects (%) [7]: 2%
Population Membrane Permeable-Phenotype (%) [7]: 0%
Population Mitochondria Different-Phenotype (%) [7]: 100%
Population Mitotic Cells (%) [7]: 0%
Population Normal (%) [7]: 97%
Population Pyknosed Nuclei (%) [7]: 2%
Population Tubulin-Different-Phenotype (%) [7]: 92%
Total Cell Count [7]: 247
Population Fragmented Nuclei (%) [8]: 45%
Population Healthy Nuclei (%) [8]: 53%
Population Hoechst High Intensity Objects (%) [8]: 0%
Population Normal (%) [8]: 99%
Population Pyknosed Nuclei (%) [8]: 0%
Population Tubulin-Different-Phenotype (%) [8]: 91%
Total Cell Count [8]: 206
Population Apoptotic (%) [9]: 45%
Population Fragmented Nuclei (%) [9]: 11%
Population Healthy Nuclei (%) [9]: 82%
Population Hoechst High Intensity Objects (%) [9]: 3%
Population Membrane Permeable-Phenotype (%) [9]: 0%
Population Mitochondria Different-Phenotype (%) [9]: 30%
Population Mitotic Cells (%) [9]: 54%
Population Normal (%) [9]: 96%
Population Pyknosed Nuclei (%) [9]: 6%
Population Tubulin-Different-Phenotype (%) [9]: 16%
Total Cell Count [9]: 581
Population Apoptotic (%) [10]: 60%
Population Fragmented Nuclei (%) [10]: 10%
Population Healthy Nuclei (%) [10]: 85%
Population Hoechst High Intensity Objects (%) [10]: 1%
Population Mitochondria Different-Phenotype (%) [10]: 36%
Population Mitotic Cells (%) [10]: 40%
Population Normal (%) [10]: 98%
Population Pyknosed Nuclei (%) [10]: 3%
Population Tubulin-Different-Phenotype (%) [10]: 12%
Total Cell Count [10]: 411
Population Apoptotic (%) [11]: 100%
Population Fragmented Nuclei (%) [11]: 34%
Population Healthy Nuclei (%) [11]: 56%
Population Hoechst High Intensity Objects (%) [11]: 11%
Population Membrane Permeable-Phenotype (%) [11]: 0%
Population Mitochondria Different-Phenotype (%) [11]: 100%
Population Mitotic Cells (%) [11]: 0%
Population Normal (%) [11]: 88%
Population Pyknosed Nuclei (%) [11]: 9%
Population Tubulin-Different-Phenotype (%) [11]: 88%
Total Cell Count [11]: 318
Population Apoptotic (%) [12]: 66%
Population Fragmented Nuclei (%) [12]: 52%
Population Healthy Nuclei (%) [12]: 46%
Population Hoechst High Intensity Objects (%) [12]: 5%
Population Mitochondria Different-Phenotype (%) [12]: 99%
Population Mitotic Cells (%) [12]: 33%
Population Normal (%) [12]: 94%
Population Pyknosed Nuclei (%) [12]: 1%
Population Tubulin-Different-Phenotype (%) [12]: 89%
Total Cell Count [12]: 272
